# Assays:
# [1] = system: Mus musculus; experiment: Plasma A-beta-40 level in Tg CRND8 mouse at 30 mg/kg, sc after 3 hrs; type: functional; conditions: route subcutaneous
# How it was run: (§1)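 Tg CRND8 transgenic mice, acute single dose of 30 mpk, oral or sub-cutaneous. Plasma Aβ40 measured 3 h after dosing and expressed as % reduction.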
# [2] = system: Mus musculus; experiment: Plasma A-beta-40 level in Tg CRND8 mouse at 30 mg/kg, po after 3 hrs; type: functional; how it was run: as §1
# [3] = AUC in rat at 10 mg/kg, po after 0 to 6 hrs; type: ADME, organism-based; parameters: time < 6 hr, dose 10 mg/kg, route oral; conditions: plasma
AUC at 6 h [3],Compound,Activity [1],Activity [2]
892 ng·h/mL,CC[C@@H]1CCC[C@H](C2(OC(=O)N3CCN(C(C)(C)CO)CC3)CC2)N1S(=O)(=O)c1ccc(Cl)cc1 (racemic),91%,96%
1870 ng·h/mL,CC[C@@H]1CCC[C@H](C2(OC(=O)N3CCN(CCO)[C@@H](C)C3)CC2)N1S(=O)(=O)c1ccc(Cl)cc1 (racemic),,
405 ng·h/mL,CC[C@@H]1CCC[C@H](C2(OC(=O)N3CCN(C(C)(C)CO)CC3)CC2)N1S(=O)(=O)c1ccc(F)cc1 (racemic),59%,
3410 ng·h/mL,CC[C@@H]1CCC[C@H](C2(OC(=O)N3CCN(CCO)C[C@@H]3C)CC2)N1S(=O)(=O)c1ccc(Cl)cc1 (racemic),,
939 ng·h/mL,CC[C@@H]1CCC[C@H](C2(OC(=O)N3CC4CCC(C3)N4CCO)CC2)N1S(=O)(=O)c1ccc(Cl)cc1 (mixture of isomers),85%,
81 ng·h/mL,CC[C@@H]1CCC[C@H](C2(OC(=O)N3CCC(CCO)(OC)CC3)CC2)N1S(=O)(=O)c1ccc(Cl)cc1 (racemic),,
296 ng·h/mL,CC[C@@H]1CCC[C@H](C2(OC(=O)N3CCC(N4CCCCC4)CC3)CC2)N1S(=O)(=O)c1cc(F)cc(F)c1 (racemic),,
1780 ng·h/mL,CC[C@@H]1CCC[C@H](C2(OC(=O)N3CC4CCC(C3)N4CCO)CC2)N1S(=O)(=O)c1ccc(F)cc1 (mixture of isomers),,
1330 ng·h/mL,CC[C@@H]1CCC[C@H](C2(OC(=O)N3CC4CCC(C3)N4CCO)CC2)N1S(=O)(=O)c1ccc(F)c(F)c1 (mixture of isomers),,
